In the array DNA melting data of Ke et al. (doi:10.1101/2024.01.08.574731):

Legend:
[1] = melting temperature; fluorescence melt of hairpins on a sequencing array, two-state fit, raised by 9.35 °C to match UV melts; settings: sodium 0.088 M
Outline: (§1)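 Hairpins were imaged by Cy3 fluorescence on a sequenced MiSeq flow cell with annealed Cy3 and quencher oligos, in 50 mM Na-HEPES pH 8.0, 25 mM NaCl, in 2.5 °C steps up to 60 °C. Bootstrapped two-state fits of normalised signals gave melting temperature and folding enthalpy. Four replicates were combined by inverse variance, and fitted temperatures were raised by 9.35 °C to match UV melts.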

[2] = folding enthalpy; higher = less favourable; fluorescence melt of hairpins on a sequencing array, two-state fit; settings: sodium 0.088 M
Outline: as §1

GTATACGAAAGTAACTAC ((((((....)))..)))
Tm [1]: 26.4 °C | folding enthalpy [2]: -19.9 kcal/mol

GATCTGCAATCAGATC ((((((....))))))
Tm [1]: 47.2 °C | folding enthalpy [2]: -36.7 kcal/mol

GCACTCCGAAAGGAATGC (((.(((....))).)))
Tm [1]: 51.1 °C | folding enthalpy [2]: -38.6 kcal/mol

GATCCCCCAGGGGATC ((((((....))))))
Tm [1]: 65.2 °C | folding enthalpy [2]: -36.4 kcal/mol

GTTAGGACGAAAGTCAAC (((..(((....))))))
Tm [1]: 28.8 °C | folding enthalpy [2]: -10.7 kcal/mol

GCTGTTGGAAACAATAGC (((.(((....))).)))
Tm [1]: 47.9 °C | folding enthalpy [2]: -31.9 kcal/mol

GCGTGGCGAAAGCCGTGC ((..(((....)))..))
Tm [1]: 57.4 °C | folding enthalpy [2]: -19.2 kcal/mol

GCATTGCGAAAGCAAAGC ((.((((....)))).))
Tm [1]: 58 °C | folding enthalpy [2]: -18.6 kcal/mol

GATGCCGAAAGGCCATC ((((((....))).)))
Tm [1]: 46.9 °C | folding enthalpy [2]: -14.2 kcal/mol

GAATCGGAAACGATTC ((((((....))))))
Tm [1]: 55.7 °C | folding enthalpy [2]: -36.1 kcal/mol

GCGGTCGAAAGACTCCGC ((((((....)))..)))
Tm [1]: 50.7 °C | folding enthalpy [2]: -25.4 kcal/mol

GATCGATATTCGATC ((((((...))))))
Tm [1]: 52.6 °C | folding enthalpy [2]: -30.3 kcal/mol

GACACCGGAAACAGTGTC (((((.(....).)))))
Tm [1]: 44.3 °C | folding enthalpy [2]: -28.8 kcal/mol

GAACTACGAAAGTATTTC (((.(((....))).)))
Tm [1]: 32.7 °C | folding enthalpy [2]: -13.6 kcal/mol

GTAGTTGGAAACGACTAC (((((.(....).)))))
Tm [1]: 45.8 °C | folding enthalpy [2]: -26.4 kcal/mol

AAGCTGAAAAGCTT (((((....)))))
Tm [1]: 49.3 °C | folding enthalpy [2]: -21.1 kcal/mol

GACAGCGAAAGCTATGTC ((((((....)))..)))
Tm [1]: 43.5 °C | folding enthalpy [2]: -19.1 kcal/mol

GCTCTGCGAAAGCGGTGC ((.(.((....)).).))
Tm [1]: 54.4 °C | folding enthalpy [2]: -19 kcal/mol

GATCGAGTGTTCGATC ((((((....))))))
Tm [1]: 51.9 °C | folding enthalpy [2]: -34.8 kcal/mol

GGAACTGGAAACGGTTCC (((((.(....).)))))
Tm [1]: 51 °C | folding enthalpy [2]: -34.9 kcal/mol

GCGATGGCTCGC ((((....))))
Tm [1]: 47.8 °C | folding enthalpy [2]: -19.2 kcal/mol

GAGGTAGGAAACTGCTTC ((.(.((....)).).))
Tm [1]: 26.7 °C | folding enthalpy [2]: -15.6 kcal/mol

GCCCAATCGAAAGATGGC (((..(((....))))))
Tm [1]: 43.3 °C | folding enthalpy [2]: -24.9 kcal/mol

GTCTAGGGAAACCTAGGC (.(((((....))))).)
Tm [1]: 46.2 °C | folding enthalpy [2]: -24.7 kcal/mol

GGCGGGTCGAAAGACGCC (((..(((....))))))
Tm [1]: 58 °C | folding enthalpy [2]: -24.8 kcal/mol

GGCTACGAAAGTAGAGCC ((((((....)))..)))
Tm [1]: 49.5 °C | folding enthalpy [2]: -20 kcal/mol

GATGCACGAAAGTGTATC (((.(((....))).)))
Tm [1]: 54.2 °C | folding enthalpy [2]: -31.7 kcal/mol

GATCTTTAGTAAGATC ((((((....))))))
Tm [1]: 40 °C | folding enthalpy [2]: -29.9 kcal/mol

GCGACGCGAAAGCCCCGC (((..((....))..)))
Tm [1]: 44.4 °C | folding enthalpy [2]: -15.2 kcal/mol

GAGGCGACGAAAGTCCTC (((..(((....))))))
Tm [1]: 38.1 °C | folding enthalpy [2]: -12.6 kcal/mol

GAGAACGGAAACGTTCCC (.(((((....))))).)
Tm [1]: 40 °C | folding enthalpy [2]: -11.9 kcal/mol

GGCTTCACGAAAGTGGCC (((..(((....))))))
Tm [1]: 45.2 °C | folding enthalpy [2]: -19.6 kcal/mol

GGACCTCGAAAGAGCTCC (((.(((....))).)))
Tm [1]: 37 °C | folding enthalpy [2]: -25.5 kcal/mol

GGGAACGGAAACATTCCC (((((.(....).)))))
Tm [1]: 39.4 °C | folding enthalpy [2]: -32.6 kcal/mol

GAGGCCGGAAACGGCTTC ((.((((....)))).))
Tm [1]: 55.9 °C | folding enthalpy [2]: -16.9 kcal/mol

GTTGTTGGAAACAACAAC (((((((....)))))))
Tm [1]: 58.6 °C | folding enthalpy [2]: -41.5 kcal/mol

GCTAGGCGAAAGCATTGC ((.(.((....)).).))
Tm [1]: 42.1 °C | folding enthalpy [2]: -19.2 kcal/mol

GGAACCGAAAGGTTATCC ((((((....)))..)))
Tm [1]: 35.9 °C | folding enthalpy [2]: -11.8 kcal/mol

GCGACTTTTCGC ((((....))))
Tm [1]: 49 °C | folding enthalpy [2]: -21.6 kcal/mol

CGGTTCCGGAAACGGCCG (((..(((....))))))
Tm [1]: 43.3 °C | folding enthalpy [2]: -21 kcal/mol

GCCTACGAAAGTAGGGC ((((((....))).)))
Tm [1]: 61.8 °C | folding enthalpy [2]: -16.4 kcal/mol

GTGAACGAAAGTTGCAC ((((((....))).)))
Tm [1]: 37.3 °C | folding enthalpy [2]: -19.8 kcal/mol

GATCTCTCGCGAGATC ((((((....))))))
Tm [1]: 51.4 °C | folding enthalpy [2]: -42.2 kcal/mol

GCTGAAGAAATTCAGC ((((((....))))))
Tm [1]: 54.5 °C | folding enthalpy [2]: -37.6 kcal/mol

GAATCCGAAAGGATCTTC ((((((....)))..)))
Tm [1]: 51.3 °C | folding enthalpy [2]: -24.5 kcal/mol

GTGCCATCGAAAGATCAC (((..(((....))))))
Tm [1]: 38.4 °C | folding enthalpy [2]: -5.32 kcal/mol

GTACCGGGAAACCAGTAC ((((.((....)).))))
Tm [1]: 38.4 °C | folding enthalpy [2]: -23.5 kcal/mol

GGTTCGAAAGAACC (((((....)))))
Tm [1]: 64.8 °C | folding enthalpy [2]: -28.2 kcal/mol

GTAAACGAAAGTTGCTAC ((((((....)))..)))
Tm [1]: 29 °C | folding enthalpy [2]: -9.49 kcal/mol

GGACATCGAAAGATCTCC (((.(((....))).)))
Tm [1]: 32.6 °C | folding enthalpy [2]: -21.8 kcal/mol

GGGGCCGAAAGGCGACCC ((((((....)))..)))
Tm [1]: 55.9 °C | folding enthalpy [2]: -15.9 kcal/mol

GTGGAGGGAAACCTCTGC (..((((....))))..)
Tm [1]: 37.6 °C | folding enthalpy [2]: -19.2 kcal/mol

GCTCTAACGAAAGTTAGC (((..(((....))))))
Tm [1]: 33.8 °C | folding enthalpy [2]: -13.7 kcal/mol

GCGCCCGGAAACGAGCGC ((((.((....)).))))
Tm [1]: 60 °C | folding enthalpy [2]: -38.9 kcal/mol

GTGATGGGAAACCATCGC (.(((((....))))).)
Tm [1]: 55.1 °C | folding enthalpy [2]: -23.7 kcal/mol

GCCATCGAAAGATGAGGC ((((((....)))..)))
Tm [1]: 46.3 °C | folding enthalpy [2]: -18.8 kcal/mol

GCGATGCGAAAGCCTCGC ((((.((....)).))))
Tm [1]: 64.6 °C | folding enthalpy [2]: -40.3 kcal/mol

GTAGGGGGAAACTCCTGC (.(((.(....).))).)
Tm [1]: 35.5 °C | folding enthalpy [2]: -20 kcal/mol

GCCGTAGGAAACCACGGC (((((.(....).)))))
Tm [1]: 54.4 °C | folding enthalpy [2]: -34.2 kcal/mol

GCAGTGGGAAACCACTAC (.(((((....))))).)
Tm [1]: 41.1 °C | folding enthalpy [2]: -12.9 kcal/mol

GTACAACGAAAGTTATAC (((.(((....))).)))
Tm [1]: 30.4 °C | folding enthalpy [2]: -19.1 kcal/mol

GATCACCGAAAGGTATC (((.(((....))))))
Tm [1]: 34.1 °C | folding enthalpy [2]: -15.8 kcal/mol

GTATGGCGAAAGCCTTAC (((.(((....))).)))
Tm [1]: 48.2 °C | folding enthalpy [2]: -22.8 kcal/mol

GATCTGAGCCCAGATC ((((((....))))))
Tm [1]: 47.3 °C | folding enthalpy [2]: -29.7 kcal/mol

GACAGTGGAAACGCTGTC (((((.(....).)))))
Tm [1]: 52.1 °C | folding enthalpy [2]: -40.9 kcal/mol

GCACCCGAAAGGGAATGC ((((((....)))..)))
Tm [1]: 45.3 °C | folding enthalpy [2]: -20.1 kcal/mol

GTATGGGGAAACCCGTAC (((.(((....))).)))
Tm [1]: 49.1 °C | folding enthalpy [2]: -34.5 kcal/mol

CGCGGATGACTCCGCG ((((((....))))))
Tm [1]: 66.7 °C | folding enthalpy [2]: -43.1 kcal/mol

GATCAGATTTCTGATC ((((((....))))))
Tm [1]: 52.9 °C | folding enthalpy [2]: -41 kcal/mol

GTATGGCGAAAGCCCTAC (((.(((....))).)))
Tm [1]: 37.8 °C | folding enthalpy [2]: -18.4 kcal/mol

GATCACTATTGTGATC ((((((....))))))
Tm [1]: 58.3 °C | folding enthalpy [2]: -37.8 kcal/mol

GACTGGCGAAAGCCTGTC (((.(((....))).)))
Tm [1]: 68.9 °C | folding enthalpy [2]: -21.6 kcal/mol

GCCCAAGGAAACCTGGGC (((((.(....).)))))
Tm [1]: 54.1 °C | folding enthalpy [2]: -43.8 kcal/mol

GAGTCCCGAAAGGGGCTC (((.(((....))).)))
Tm [1]: 69.2 °C | folding enthalpy [2]: -28.9 kcal/mol

GGCTCACGAAAGTGTGCC (((.(((....))).)))
Tm [1]: 64.3 °C | folding enthalpy [2]: -30.8 kcal/mol

GGTGTCCGAAAGGAACC (((.(((....))))))
Tm [1]: 48.3 °C | folding enthalpy [2]: -19.8 kcal/mol

GATAGTGGAAACACTGTC ((.((((....)))).))
Tm [1]: 43.4 °C | folding enthalpy [2]: -29.7 kcal/mol

GGCTCCCGAAAGGGGCC (((.(((....))))))
Tm [1]: 68 °C | folding enthalpy [2]: -30.1 kcal/mol

CGGGAGAAATCCCG (((((....)))))
Tm [1]: 57.1 °C | folding enthalpy [2]: -25.9 kcal/mol

GATCAGTACACTGATC ((((((....))))))
Tm [1]: 54.7 °C | folding enthalpy [2]: -36.4 kcal/mol

GATCTGGTACAGATC ((((((...))))))
Tm [1]: 60.8 °C | folding enthalpy [2]: -41.3 kcal/mol

GATCCGAGGCCGGATC ((((((....))))))
Tm [1]: 56.4 °C | folding enthalpy [2]: -45.5 kcal/mol

GAAAACCGAAAGGTATTC (((.(((....))).)))
Tm [1]: 37.5 °C | folding enthalpy [2]: -23.5 kcal/mol

GCGCCCGAAAGGGACCGC ((((((....)))..)))
Tm [1]: 50.3 °C | folding enthalpy [2]: -22.7 kcal/mol

GCTCTGCGAAAGCCAAGC (((..((....))..)))
Tm [1]: 34.8 °C | folding enthalpy [2]: -13.9 kcal/mol

CGTTACCGGAAACGGACG (((..(((....))))))
Tm [1]: 36.9 °C | folding enthalpy [2]: -17 kcal/mol

GCACAACCGAAAGGTTGC (((..(((....))))))
Tm [1]: 37.8 °C | folding enthalpy [2]: -8.1 kcal/mol

GTGTGCGAAAGCACTCAC ((((((....)))..)))
Tm [1]: 41.8 °C | folding enthalpy [2]: -8.88 kcal/mol

GTATCCGGAAACGGATGC (.(((((....))))).)
Tm [1]: 53 °C | folding enthalpy [2]: -28.3 kcal/mol

GCTAAGCGAAAGCTACGC ((..(((....)))..))
Tm [1]: 39.2 °C | folding enthalpy [2]: -13.2 kcal/mol

GTTGAGGGAAACCTCAGC (.(((((....))))).)
Tm [1]: 46.3 °C | folding enthalpy [2]: -25.4 kcal/mol

GGCTAGACGAAAGTCGCC (((..(((....))))))
Tm [1]: 53.4 °C | folding enthalpy [2]: -25.2 kcal/mol
